Columns and labels:
HeLa = experiment: Antiproliferative activity against human HeLa cells after 72 hrs by Coulter counter method; format: functional, cell-based
Summary of the method: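 Cell count assay in 96-well microtiter plates; (5–7.5) × 10⁴ tumor cells per well plus test compound. Cells proliferated at 37 °C in humidified CO₂-controlled atmosphere, 48 h for murine leukemia L1210, 72 h for human lymphocytic CEM and cervix carcinoma HeLa. Counted by Coulter counter; IC₅₀ is the concentration that inhibits proliferation by 50%.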

EKVX = experiment: Cytotoxicity against human EKVX cells after 48 hrs by SRB assay; format: functional
HOP-92 [1] = experiment: Cytotoxicity against human HOP92 cells after 48 hrs by SRB assay; format: functional; conditions: HOP-92, 48 h
SF-268 = experiment: Cytotoxicity against human SF268 cells after 48 hrs by SRB assay; format: functional; conditions: SF-268, 48 h
OVCAR-5 = experiment: Cytotoxicity against human OVCAR5 cells after 48 hrs by SRB assay; format: functional; conditions: OVCAR-5, 48 h
SK-OV-3 = experiment: Cytotoxicity against human SKOV3 cells after 48 hrs by SRB assay; format: functional; conditions: SK-OV-3, 48 h
RXF 393 [2] = experiment: Cytotoxicity against human RXF393 cells after 48 hrs by SRB assay; format: functional; conditions: RXF 393, 48 h
SN12C = experiment: Cytotoxicity against human SN12C cells after 48 hrs by SRB assay; format: functional
MCF7 = experiment: Cytotoxicity against human MCF7 cells after 48 hrs by SRB assay; format: functional; conditions: MCF7, 48 h
HL-60(TB) = experiment: Growth inhibition of human HL-60(TB) cells assessed as cell growth at 10^-8 M incubated for 48 hrs by sulforhodamine B assay relative to control; format: functional; conditions: HL-60, 48 h, read-out: Activity
A549 [3] = experiment: Growth inhibition of human A549/ATCC cells assessed as cell growth at 10^-8 M incubated for 48 hrs by sulforhodamine B assay relative to control; format: functional; conditions: A549, 48 h, read-out: Activity
KM12 = experiment: Growth inhibition of human KM12 cells assessed as cell growth at 10^-8 M incubated for 48 hrs by sulforhodamine B assay relative to control; format: functional; conditions: KM12, 48 h, read-out: Activity
BT-549 [4] = experiment: Growth inhibition of human BT549 cells assessed as cell growth at 10^-8 M incubated for 48 hrs by sulforhodamine B assay relative to control; format: functional; conditions: BT-549, 48 h, read-out: Activity
SR = experiment: Growth inhibition of human SR cells assessed as cell growth at 10^-7 M incubated for 48 hrs by sulforhodamine B assay relative to control; format: functional; conditions: read-out: Activity
A549 [5] = experiment: Growth inhibition of human A549/ATCC cells assessed as cell growth at 10^-7 M incubated for 48 hrs by sulforhodamine B assay relative to control; format: functional; conditions: A549, 48 h, read-out: Activity
COLO 205 = experiment: Growth inhibition of human COLO205 cells assessed as cell growth at 10^-7 M incubated for 48 hrs by sulforhodamine B assay relative to control; format: functional; conditions: COLO 205, 48 h, read-out: Activity
SK-MEL-2 = experiment: Growth inhibition of human SK-MEL-2 cells assessed as cell growth at 10^-7 M incubated for 48 hrs by sulforhodamine B assay relative to control; format: functional; conditions: SK-MEL-2, 48 h, read-out: Activity
OVCAR-8 = experiment: Growth inhibition of human OVCAR8 cells assessed as cell growth at 10^-7 M incubated for 48 hrs by sulforhodamine B assay relative to control; format: functional; conditions: OVCAR-8, 48 h, read-out: Activity
A498 = experiment: Growth inhibition of human A498 cells assessed as cell growth at 10^-7 M incubated for 48 hrs by sulforhodamine B assay relative to control; format: functional; conditions: A498, 48 h, read-out: Activity
DU-145 = experiment: Growth inhibition of human DU145 cells assessed as cell growth at 10^-7 M incubated for 48 hrs by sulforhodamine B assay relative to control; format: functional; conditions: DU-145, 48 h, read-out: Activity
BT-549 [6] = experiment: Growth inhibition of human BT549 cells assessed as cell growth at 10^-7 M incubated for 48 hrs by sulforhodamine B assay relative to control; format: functional; conditions: BT-549, 48 h, read-out: Activity
RPMI-8226 = experiment: Growth inhibition of human RPMI8226 cells assessed as cell growth at 10^-6 M incubated for 48 hrs by sulforhodamine B assay relative to control; format: functional; conditions: RPMI-8226, 48 h, read-out: Activity
HOP-92 [7] = experiment: Growth inhibition of human HOP92 cells assessed as cell growth at 10^-6 M incubated for 48 hrs by sulforhodamine B assay relative to control; format: functional; conditions: HOP-92, 48 h, read-out: Activity
SF-539 = experiment: Growth inhibition of human SF539 cells assessed as cell growth at 10^-6 M incubated for 48 hrs by sulforhodamine B assay relative to control; format: functional; conditions: SF-539, 48 h, read-out: Activity
M14 = experiment: Growth inhibition of human M14 cells assessed as cell growth at 10^-6 M incubated for 48 hrs by sulforhodamine B assay relative to control; format: functional; conditions: M14, 48 h, read-out: Activity
RXF 393 [8] = experiment: Growth inhibition of human RXF393 cells assessed as cell growth at 10^-6 M incubated for 48 hrs by sulforhodamine B assay relative to control; format: functional; conditions: RXF 393, 48 h, read-out: Activity
SNB-19 = experiment: Growth inhibition of human SNB19 cells assessed as cell growth at 10^-5 M incubated for 48 hrs by sulforhodamine B assay relative to control; format: functional; conditions: SNB-19, 48 h, read-out: Activity
MDA-MB-231 = experiment: Growth inhibition of human MDA-MB-231 cells assessed as cell growth at 10^-5 M incubated for 48 hrs by sulforhodamine B assay relative to control; format: functional; conditions: MDA-MB-231, 48 h, read-out: Activity
[9] = read-out: pLC50 (the source's name) (converted)
[10] = read-out: LC50 (the source's name)

## C#C[C@@]1(O)[C@@H](CO)O[C@@H](n2cc(I)c3c(N)ncnc32)[C@@H]1O
HeLa
  IC50: 180 nM
EKVX; read-out: GI50
  GI50: 395 to 421 nM
EKVX; read-out: TGI
  TGI: 4040 to 7140 nM
EKVX; [9]
  CC50: > 100000 nM
HOP-92 [1]; read-out: GI50
  GI50: 25 to 217 nM
HOP-92 [1]; [10]
  CC50: > 100000 nM
HOP-92 [1]; read-out: TGI
  TGI: 991 to 4980 nM
SF-268; read-out: GI50
  GI50: 941 to 1280 nM
SF-268; [10]
  CC50: > 100000 nM
SF-268; read-out: TGI
  TGI: 32200 to 77300 nM
OVCAR-5; read-out: GI50
  GI50: 515 to 1690 nM
OVCAR-5; [10]
  CC50: > 100000 nM
OVCAR-5; read-out: TGI
  TGI: > 100000 nM
OVCAR-5; read-out: pTGI (converted)
  TGI: > 100000 nM
SK-OV-3; read-out: GI50
  GI50: 19.4 to 60.4 nM
SK-OV-3; [10]
  CC50: > 100000 nM
SK-OV-3; read-out: TGI
  TGI: 469 to 1130 nM
RXF 393 [2]; read-out: GI50
  GI50: 418 to 463 nM
RXF 393 [2]; [10]
  CC50: 7840 to 100000 nM
RXF 393 [2]; read-out: TGI
  TGI: 2010 to 2540 nM
SN12C; read-out: GI50
  GI50: 69 to 138 nM
SN12C; read-out: TGI
  TGI: > 100000 nM
SN12C; [9]
  CC50: > 100000 nM
SN12C; read-out: pTGI (converted)
  TGI: > 100000 nM
MCF7; read-out: TGI
  TGI: > 100000 nM
MCF7; [9]
  CC50: > 100000 nM
MCF7; read-out: pTGI (converted)
  TGI: > 100000 nM
HL-60(TB)
  growth at 0.01 µM: 83%
A549 [3]
  growth at 0.01 µM: 90 to 92%
KM12
  growth at 0.01 µM: 94 to 97%
BT-549 [4]
  growth at 0.01 µM: 86 to 96%
SR
  growth at 0.1 µM: 60 to 86%
A549 [5]
  growth at 0.1 µM: 69 to 80%
COLO 205
  growth at 0.1 µM: 35 to 63%
SK-MEL-2
  growth at 0.1 µM: 63 to 77%
OVCAR-8
  growth at 0.1 µM: 32 to 35%
A498
  growth at 0.1 µM: 74 to 89%
DU-145
  growth at 0.1 µM: 50 to 57%
BT-549 [6]
  growth at 0.1 µM: 61 to 76%
RPMI-8226
  growth at 1 µM: 23 to 27%
HOP-92 [7]
  growth at 1 µM: 10%
SF-539
  growth at 1 µM: 23 to 35%
M14
  growth at 1 µM: 38 to 43%
RXF 393 [8]
  growth at 1 µM: 26 to 34%
SNB-19
  growth at 10 µM: 2 to 3%
MDA-MB-231
  growth at 10 µM: 10 to 12%

From ChEMBL document CHEMBL4270599, “Synthesis of a 3'-C-ethynyl-β-d-ribofuranose purine nucleoside library: Discovery of C7-deazapurine analogs as potent antiproliferative nucleosides” (Eur J Med Chem, 2018)
